From ChEMBL document CHEMBL1153135, “Reaction of naphthoquinones with substituted nitromethanes. Facile synthesis and antifungal activity of naphtho[2,3-d]isoxazole-4,9-diones” (2010)
In brackets after ≈: the same amount, converted by molar mass.

What was measured:
Assay type in all cases: functional
Candida albicans [1] = test: Antifungal activity against Candida albicans ATCC 90028 after 48 hrs; settings: ATCC 90028, 48 h
Method in brief: (§1)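 Broth microdilution after modified CLSI M27-A in SG minimal medium (yeast nitrogen base without amino acids, 2% glucose). Compounds dissolved in DMSO (1 mg/mL), diluted 10-fold in SG, then 30 final concentrations from 97.5 to 0.0025 µg/mL. About 5 × 10³ cells/well, in triplicate. Incubated at 30 °C for 48 h, OD 655 nm read as % of DMSO control; MIC50 by probit analysis of mean values.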

Candida albicans [2] = test: Antifungal activity against Candida albicans PYCC 3436 after 48 hrs; settings: PYCC 3436, 48 h; method in brief: as §1
Pichia kudriavzevii = test: Antifungal activity against Candida krusei PYCC 3341 after 48 hrs; settings: PYCC 3341, 48 h; method in brief: as §1
Candida parapsilosis [3] = test: Antifungal activity against Candida parapsilosis PYCC 2545 after 48 hrs; settings: Lodderomyces parapsilosis, PYCC 2545, 48 h; method in brief: as §1
Candida parapsilosis [4] = test: Antifungal activity against Candida parapsilosis ATCC 22019 after 48 hrs; settings: Lodderomyces parapsilosis, ATCC 22019, 48 h; method in brief: as §1
Nakaseomyces glabratus = test: Antifungal activity against Candida glabrata PYCC 2418 after 48 hrs; settings: PYCC 2418, 48 h; method in brief: as §1

SMILES | MIC50 (Candida albicans [1]) | MIC50 (Candida albicans [2]) | MIC50 (Pichia kudriavzevii) | MIC50 (Candida parapsilosis [3]) | MIC50 (Candida parapsilosis [4]) | MIC50 (Nakaseomyces glabratus)
CCOC1=C(Cl)C(=O)c2ccccc2C1=O | 202 µM (≈ 47.9 µg/mL) | 9.5 µM (≈ 2.25 µg/mL) | 3.9 µM (≈ 0.923 µg/mL) | 48.3 µM (≈ 11.4 µg/mL) | 40.4 µM (≈ 9.56 µg/mL) | 3.8 µM (≈ 0.899 µg/mL)
COC1=C(Cl)C(=O)c2ccccc2C1=O | 73.9 µM (≈ 16.5 µg/mL) | 10.4 µM (≈ 2.32 µg/mL) | 4.6 µM (≈ 1.02 µg/mL) | 5.3 µM (≈ 1.18 µg/mL) | 4.7 µM (≈ 1.05 µg/mL) | 16.7 µM (≈ 3.72 µg/mL)
CCOC(=O)CC1=C(Br)C(=O)c2ccccc2C1=O | 4.5 µM (≈ 1.45 µg/mL) | 0.9 µM (≈ 0.291 µg/mL) |  | 1.1 µM (≈ 0.355 µg/mL) | 3.2 µM (≈ 1.03 µg/mL) | 12 µM (≈ 3.88 µg/mL)
O=C1c2ccccc2C(=O)c2c(S(=O)(=O)c3ccccc3)noc21 | 56.7 µM (≈ 19.2 µg/mL) | 2.5 µM (≈ 0.848 µg/mL) | 9.7 µM (≈ 3.29 µg/mL) | 1.6 µM (≈ 0.543 µg/mL) | 6.1 µM (≈ 2.07 µg/mL) | 1.5 µM (≈ 0.509 µg/mL)
CCOC(=O)c1noc2c1C(=O)c1ccccc1C2=O | 11.5 µM (≈ 3.12 µg/mL) | 1.8 µM (≈ 0.488 µg/mL) | 2.3 µM (≈ 0.624 µg/mL) | 0.6 µM (≈ 0.163 µg/mL) | 1.7 µM (≈ 0.461 µg/mL) | 0.6 µM (≈ 0.163 µg/mL)
O=C(c1ccccc1)c1noc2c1C(=O)c1ccccc1C2=O | 71.2 µM (≈ 21.6 µg/mL) | 1.6 µM (≈ 0.485 µg/mL) | 21.2 µM (≈ 6.43 µg/mL) | 13.2 µM (≈ 4 µg/mL) | 3.3 µM (≈ 1 µg/mL) | 47.6 µM (≈ 14.4 µg/mL)
COC(=O)c1noc2c1C(=O)c1ccccc1C2=O | 12.2 µM (≈ 3.14 µg/mL) | 0.7 µM (≈ 0.18 µg/mL) | 2.4 µM (≈ 0.617 µg/mL) | 1.3 µM (≈ 0.334 µg/mL) | 1.8 µM (≈ 0.463 µg/mL) | 2.6 µM (≈ 0.669 µg/mL)
C[C@@H]1[C@H](O)[C@@H](C)/C=C/C=C/C=C/C=C/C=C/C=C/C=C/[C@H](O[C@@H]2O[C@H](C)[C@@H](O)[C@H](N)[C@@H]2O)C[C@@H]2O[C@](O)(C[C@@H](O)C[C@@H](O)[C@H](O)CC[C@@H](O)C[C@@H](O)CC(=O)O[C@H]1C)C[C@H](O)[C@H]2C(=O)O [AMPHOTERICIN B] | 1.2 µM (≈ 1.11 µg/mL) | 0.5 µM (≈ 0.462 µg/mL) | 1 µM (≈ 0.924 µg/mL) | 0.5 µM (≈ 0.462 µg/mL) | 0.5 µM (≈ 0.462 µg/mL) | 0.4 µM (≈ 0.37 µg/mL)
